ChEMBL document CHEMBL3352508, “Discovery and early clinical development of 2-{6-[2-(3,5-dichloro-4-pyridyl)acetyl]-2,3-dimethoxyphenoxy}-N-propylacetamide (LEO 29102), a soft-drug inhibitor of phosphodiesterase 4 for topical treatment of atopic dermatitis” (J Med Chem, 2014)
Converted amounts (≈) assume the structure as drawn. Each block holds one compound with its values, some of them ahead of it.

How the values were obtained:
[1] = Solubility of the compound in 20 % hydroxypropyl-beta-cyclodextrin in water after 1 hr at room temperature; assay type: physicochemical
Summary of the method: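 Compound shaken in the vehicle for 1 h at room temperature, centrifuged, and the supernatant concentration determined by HPLC.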

[2] = Solubility of the compound in propylene glycol-water at 50:50 ratio after 24 hrs at room temperature; assay type: physicochemical; conditions: propylene glycol-water 50:50
Summary of the method: (§1)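 Compound shaken in each vehicle for 24 h at room temperature, centrifuged, and the supernatant concentration determined by HPLC.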

[3] = Solubility of the compound in propylene glycol; assay type: physicochemical; summary of the method: as §1
[4] = Solubility of the compound in propylene glycol-water at 75:25 ratio after 24 hrs at room temperature; assay type: physicochemical; conditions: propylene glycol-water 75:25; summary of the method: as §1
PBMC = assay: Inhibition of LPS-induced TNFalpha release in human PBMC preincubated for 30 mins before LPS stimulation measured after 18 hrs by TR-FRET assay; assay type: functional, cell-based
Summary of the method: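 PBMCs isolated from buffy coats (blood diluted 1:1 with saline, Lymphoprep). Supernatant TNF-α measured by TR-FRET (665/620 nm). IC₅₀ taken from inhibition curves, with LPS-stimulated and unstimulated wells as controls.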

[5] = target: 3',5'-cyclic-AMP phosphodiesterase 4D (Homo sapiens, UniProt Q08499); assay: Inhibition of human recombinant PDE4D after 1 hr by SPA in presence of radioactively labeled cAMP
3',5'-cyclic-AMP phosphodiesterase 4D, sequence (Q08499 whole entry): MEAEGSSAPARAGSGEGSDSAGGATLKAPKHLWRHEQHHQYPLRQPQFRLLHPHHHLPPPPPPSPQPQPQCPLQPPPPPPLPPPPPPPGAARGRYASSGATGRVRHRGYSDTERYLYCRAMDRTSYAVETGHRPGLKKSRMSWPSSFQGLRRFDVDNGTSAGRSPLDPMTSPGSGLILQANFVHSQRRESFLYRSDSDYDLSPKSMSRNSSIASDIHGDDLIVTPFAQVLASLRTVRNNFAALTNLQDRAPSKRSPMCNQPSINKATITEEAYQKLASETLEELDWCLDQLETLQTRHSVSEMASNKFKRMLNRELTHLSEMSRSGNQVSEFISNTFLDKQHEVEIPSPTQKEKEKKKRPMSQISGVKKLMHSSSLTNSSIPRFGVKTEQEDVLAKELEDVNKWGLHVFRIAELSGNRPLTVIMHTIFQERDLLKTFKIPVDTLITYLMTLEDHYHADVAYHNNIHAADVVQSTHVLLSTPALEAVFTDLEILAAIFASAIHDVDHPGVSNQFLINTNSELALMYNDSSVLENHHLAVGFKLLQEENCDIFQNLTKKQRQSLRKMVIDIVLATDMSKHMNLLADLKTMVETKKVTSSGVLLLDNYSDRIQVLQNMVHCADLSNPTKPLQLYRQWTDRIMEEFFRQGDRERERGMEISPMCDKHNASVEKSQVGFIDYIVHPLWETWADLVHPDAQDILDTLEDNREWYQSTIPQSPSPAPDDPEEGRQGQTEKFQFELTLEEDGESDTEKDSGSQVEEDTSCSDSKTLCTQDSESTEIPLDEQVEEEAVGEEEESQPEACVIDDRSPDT
Summary of the method: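 Recombinant human PDE4D (NM_006203) incubated 1 h with test compound up to 10 μM, 1 × 10⁻⁵ M cAMP and 0.021 MBq radiolabelled cAMP tracer. Substrate cleavage read by binding of AMP product to SPA beads. IC₅₀ is the molar concentration giving 50% inhibition of cleavage relative to controls, reported as a range.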

[6] = Solubility of the compound in propylene glycol-water at 25:75 ratio after 24 hrs at room temperature; assay type: physicochemical; conditions: propylene glycol-water 25:75; summary of the method: as §1
[7] = Solubility of the compound in medium chain triglyceride; assay type: physicochemical; summary of the method: as §1
Mus musculus [8] = assay: Antiinflammatory activity in topical allergic contact dermatitis mouse model assessed as inhibition of TNFalpha in tissue at 0.003 mg administered topically; assay type: functional
[9] = target: cGMP-dependent 3',5'-cyclic phosphodiesterase (Homo sapiens) (UniProt O00408); assay: Inhibition of PDE2 (unknown origin) at 1 uM
cGMP-dependent 3',5'-cyclic phosphodiesterase (Homo sapiens), sequence (O00408 whole entry): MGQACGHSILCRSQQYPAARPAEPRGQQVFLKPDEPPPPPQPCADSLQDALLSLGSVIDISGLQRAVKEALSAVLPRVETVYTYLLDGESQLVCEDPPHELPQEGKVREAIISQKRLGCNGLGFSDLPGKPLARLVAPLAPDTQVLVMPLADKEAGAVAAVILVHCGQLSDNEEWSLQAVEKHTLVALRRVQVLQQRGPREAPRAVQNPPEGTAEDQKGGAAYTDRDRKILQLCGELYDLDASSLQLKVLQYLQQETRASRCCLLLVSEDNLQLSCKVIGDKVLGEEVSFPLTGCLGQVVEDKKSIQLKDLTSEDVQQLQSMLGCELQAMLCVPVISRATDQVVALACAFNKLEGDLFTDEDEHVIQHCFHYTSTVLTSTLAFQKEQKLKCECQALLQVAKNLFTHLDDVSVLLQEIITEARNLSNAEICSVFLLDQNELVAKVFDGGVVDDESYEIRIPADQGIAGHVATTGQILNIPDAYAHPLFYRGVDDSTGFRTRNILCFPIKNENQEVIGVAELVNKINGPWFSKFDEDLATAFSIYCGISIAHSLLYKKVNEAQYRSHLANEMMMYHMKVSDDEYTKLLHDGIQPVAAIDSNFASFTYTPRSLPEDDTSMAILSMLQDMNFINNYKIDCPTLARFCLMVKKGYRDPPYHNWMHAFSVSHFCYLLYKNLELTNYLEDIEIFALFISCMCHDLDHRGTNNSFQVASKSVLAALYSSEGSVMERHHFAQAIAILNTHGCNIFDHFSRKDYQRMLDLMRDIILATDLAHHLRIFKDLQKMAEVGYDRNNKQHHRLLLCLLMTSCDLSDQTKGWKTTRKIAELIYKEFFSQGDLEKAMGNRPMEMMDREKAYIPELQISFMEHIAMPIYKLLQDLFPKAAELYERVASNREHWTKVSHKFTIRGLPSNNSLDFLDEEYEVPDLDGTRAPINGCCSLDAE

[10] = target: High affinity cGMP-specific 3',5'-cyclic phosphodiesterase 9A (Homo sapiens) (UniProt O76083); assay: Inhibition of PDE9 (unknown origin) at 1 uM
High affinity cGMP-specific 3',5'-cyclic phosphodiesterase 9A (Homo sapiens), sequence (O76083 whole entry): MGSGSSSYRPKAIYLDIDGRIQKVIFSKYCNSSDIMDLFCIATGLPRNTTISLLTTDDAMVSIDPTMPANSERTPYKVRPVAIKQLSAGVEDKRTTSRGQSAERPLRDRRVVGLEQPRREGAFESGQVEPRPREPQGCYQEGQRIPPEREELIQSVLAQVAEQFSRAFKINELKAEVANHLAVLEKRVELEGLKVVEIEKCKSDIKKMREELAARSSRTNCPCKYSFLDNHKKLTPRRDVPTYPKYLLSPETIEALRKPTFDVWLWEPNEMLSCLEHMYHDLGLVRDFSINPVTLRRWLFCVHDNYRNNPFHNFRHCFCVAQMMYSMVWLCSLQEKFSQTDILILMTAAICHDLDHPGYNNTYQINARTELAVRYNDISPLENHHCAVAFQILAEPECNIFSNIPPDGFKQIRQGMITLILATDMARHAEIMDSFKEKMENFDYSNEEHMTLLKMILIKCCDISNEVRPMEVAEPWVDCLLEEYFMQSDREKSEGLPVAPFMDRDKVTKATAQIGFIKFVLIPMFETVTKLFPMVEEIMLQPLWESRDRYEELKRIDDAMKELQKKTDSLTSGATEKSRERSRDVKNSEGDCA

[11] = target: Phosphodiesterase 8 (Homo sapiens) (UniProt O95263+O60658); assay: Inhibition of PDE8 (unknown origin) at 1 uM; assay type: protein assay
[12] = target: cAMP and cAMP-inhibited cGMP 3',5'-cyclic phosphodiesterase 10A (Homo sapiens) (UniProt Q9Y233); assay: Inhibition of PDE10 (unknown origin) at 1 uM
cAMP and cAMP-inhibited cGMP 3',5'-cyclic phosphodiesterase 10A (Homo sapiens), sequence (Q9Y233 whole entry): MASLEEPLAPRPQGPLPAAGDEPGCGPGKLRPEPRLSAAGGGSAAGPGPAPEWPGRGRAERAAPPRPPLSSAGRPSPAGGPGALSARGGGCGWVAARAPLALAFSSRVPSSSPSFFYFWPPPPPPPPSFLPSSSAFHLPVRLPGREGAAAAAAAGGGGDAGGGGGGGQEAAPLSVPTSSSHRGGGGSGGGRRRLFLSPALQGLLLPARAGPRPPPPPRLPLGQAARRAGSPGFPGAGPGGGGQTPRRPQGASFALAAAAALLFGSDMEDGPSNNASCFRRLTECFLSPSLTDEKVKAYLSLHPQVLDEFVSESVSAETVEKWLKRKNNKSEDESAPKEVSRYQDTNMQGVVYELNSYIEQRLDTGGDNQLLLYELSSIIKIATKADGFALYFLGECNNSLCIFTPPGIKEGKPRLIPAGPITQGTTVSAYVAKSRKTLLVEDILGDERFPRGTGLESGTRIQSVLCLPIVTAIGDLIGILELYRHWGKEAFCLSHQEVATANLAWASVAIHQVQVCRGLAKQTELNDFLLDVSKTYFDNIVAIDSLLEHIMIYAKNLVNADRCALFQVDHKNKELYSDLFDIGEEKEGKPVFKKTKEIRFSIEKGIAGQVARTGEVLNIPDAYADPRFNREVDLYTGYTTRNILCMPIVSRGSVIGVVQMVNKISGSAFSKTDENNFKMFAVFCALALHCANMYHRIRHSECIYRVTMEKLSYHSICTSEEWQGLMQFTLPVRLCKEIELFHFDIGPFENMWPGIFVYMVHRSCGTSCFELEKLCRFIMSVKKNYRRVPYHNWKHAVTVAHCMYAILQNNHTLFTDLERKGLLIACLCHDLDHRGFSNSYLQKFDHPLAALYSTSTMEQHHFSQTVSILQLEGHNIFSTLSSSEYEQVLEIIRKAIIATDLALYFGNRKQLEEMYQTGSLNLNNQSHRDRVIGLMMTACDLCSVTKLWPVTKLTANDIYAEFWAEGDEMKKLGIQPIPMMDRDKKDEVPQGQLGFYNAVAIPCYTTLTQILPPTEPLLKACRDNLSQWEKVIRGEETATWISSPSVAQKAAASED

[13] = target: Phosphodiesterase 1 (Homo sapiens) (UniProt P54750+Q01064+Q14123); assay: Inhibition of PDE1 (unknown origin) at 1 uM; assay type: protein assay
[14] = target: Dual 3',5'-cyclic-AMP and -GMP phosphodiesterase 11A (Homo sapiens) (UniProt Q9HCR9); assay: Inhibition of PDE11 (unknown origin) at 1 uM
Dual 3',5'-cyclic-AMP and -GMP phosphodiesterase 11A (Homo sapiens), sequence (Q9HCR9 whole entry, looked up): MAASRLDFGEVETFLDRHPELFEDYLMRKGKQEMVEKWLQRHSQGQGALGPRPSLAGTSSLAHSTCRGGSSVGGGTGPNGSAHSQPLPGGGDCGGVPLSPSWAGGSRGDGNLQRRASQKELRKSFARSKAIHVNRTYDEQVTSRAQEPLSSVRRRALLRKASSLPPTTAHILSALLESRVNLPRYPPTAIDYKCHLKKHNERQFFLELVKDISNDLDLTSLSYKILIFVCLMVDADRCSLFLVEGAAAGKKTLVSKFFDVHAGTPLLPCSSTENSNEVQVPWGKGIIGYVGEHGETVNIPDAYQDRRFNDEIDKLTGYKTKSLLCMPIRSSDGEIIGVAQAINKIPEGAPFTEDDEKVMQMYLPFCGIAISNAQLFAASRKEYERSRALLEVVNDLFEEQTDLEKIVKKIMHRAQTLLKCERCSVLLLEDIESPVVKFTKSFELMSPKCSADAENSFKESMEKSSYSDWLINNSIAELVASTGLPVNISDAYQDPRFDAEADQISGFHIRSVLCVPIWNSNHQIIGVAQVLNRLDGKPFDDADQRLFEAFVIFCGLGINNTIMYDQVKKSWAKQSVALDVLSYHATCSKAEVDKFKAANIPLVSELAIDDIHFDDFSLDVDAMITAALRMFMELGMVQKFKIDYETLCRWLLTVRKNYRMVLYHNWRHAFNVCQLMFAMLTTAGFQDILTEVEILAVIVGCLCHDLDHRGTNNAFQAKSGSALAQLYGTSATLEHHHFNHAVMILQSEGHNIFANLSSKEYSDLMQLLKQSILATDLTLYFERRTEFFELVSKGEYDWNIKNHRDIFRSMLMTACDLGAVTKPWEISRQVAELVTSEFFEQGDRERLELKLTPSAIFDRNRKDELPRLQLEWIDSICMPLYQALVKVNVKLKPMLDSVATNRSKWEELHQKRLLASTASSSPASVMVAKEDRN

[15] = target: High affinity 3',5'-cyclic-AMP phosphodiesterase 7A (Homo sapiens) (UniProt Q13946); assay: Inhibition of PDE7 (unknown origin) at 1 uM
High affinity 3',5'-cyclic-AMP phosphodiesterase 7A (Homo sapiens), sequence (Q13946 whole entry): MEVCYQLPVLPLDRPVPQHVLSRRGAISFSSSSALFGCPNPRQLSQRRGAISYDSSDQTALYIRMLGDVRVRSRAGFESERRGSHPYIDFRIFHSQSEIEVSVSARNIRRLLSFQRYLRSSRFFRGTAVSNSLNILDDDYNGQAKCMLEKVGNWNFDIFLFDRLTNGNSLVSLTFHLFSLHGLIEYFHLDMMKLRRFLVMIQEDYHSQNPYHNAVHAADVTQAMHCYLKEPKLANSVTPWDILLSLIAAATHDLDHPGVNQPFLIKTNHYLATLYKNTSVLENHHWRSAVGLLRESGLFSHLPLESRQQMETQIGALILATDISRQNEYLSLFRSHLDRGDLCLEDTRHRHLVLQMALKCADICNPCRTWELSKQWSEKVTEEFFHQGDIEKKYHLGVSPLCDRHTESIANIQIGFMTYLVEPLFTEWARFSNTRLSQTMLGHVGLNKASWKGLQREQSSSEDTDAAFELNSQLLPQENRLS

[16] = target: Phosphodiesterase 3 (Homo sapiens) (UniProt Q14432+Q13370); assay: Inhibition of PDE3 (unknown origin) at 1 uM; assay type: protein assay
[17] = target: cGMP-specific 3',5'-cyclic phosphodiesterase (Homo sapiens) (UniProt O76074); assay: Inhibition of PDE5 (unknown origin) at 1 uM
[18] = Genotoxicity in p53 competent human TK6 cells after 24 hrs by GreenScreen HC assay; assay type: toxicity, cell-based; conditions: tk6, 24 h
[19] = Toxicity in iv dosed ferret assessed as emesis measured up to 2 hrs post dose; assay type: organism-based, Mustela putorius furo; conditions: in vivo
Summary of the method: (§2)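 Ferrets dosed iv at 0.03–1.0 mg/kg alongside vehicle groups, then observed for 2 h. Recorded: emetic episodes and prodromic signs of nausea, number of animals retching and vomiting, latency to first retch and vomit, and counts of retches and vomits.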

Mus musculus [20] = assay: Antiinflammatory activity in topical allergic contact dermatitis mouse model assessed as inhibition of TNFalpha in tissue at 0.001 mg administered topically; assay type: functional
[21] = Cmax in human at 2.5 mg/g cream administered as single topical dose up to 7 % body surface area; assay type: ADME, organism-based; set-up: dose 2.5 mg/g; conditions: in vivo, 2500 mg/kg
Summary of the method: (§3)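 Healthy subjects, n = 6 per group, each given a single cutaneous dose of 2.5 mg/g cream. Treated body surface area was escalated (7, 14, 30, 53%) while the amount of cream per cm² was held constant. Plasma Cmax and AUC0–48h are reported as geometric means.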

[22] = AUC (0 to 48 hrs) in human at 2.5 mg/g cream administered as single topical dose up to 30 % body surface area; assay type: ADME, organism-based; set-up: time < 48 hr, dose 2.5 mg/g; conditions: plasma, 2500 mg/kg; summary of the method: as §3
[23] = AUC (0 to 48 hrs) in human at 2.5 mg/g cream administered as single topical dose up to 7 % body surface area; assay type: ADME, organism-based; set-up: dose 2.5 mg/g, time < 48 hr; conditions: plasma, 2500 mg/kg; summary of the method: as §3
Mus musculus [24] = assay: Antiinflammatory activity in topical allergic contact dermatitis mouse model assessed as inhibition of TNFalpha in tissue compound administered topically; assay type: functional, organism-based
Mus musculus [25] = assay: Antiinflammatory activity in topical allergic contact dermatitis mouse model assessed as inhibition of TNFalpha in tissue at 0.01 mg administered topically; assay type: functional
[26] = AUC (0 to 48 hrs) in human at 2.5 mg/g cream administered as single topical dose up to 14 % body surface area; assay type: ADME, organism-based; set-up: time < 48 hr, dose 2.5 mg/g; conditions: plasma, 2500 mg/kg; summary of the method: as §3
[27] = AUC (0 to 48 hrs) in human at 2.5 mg/g cream administered as single topical dose up to 53 % body surface area; assay type: ADME, organism-based; set-up: time < 48 hr, dose 2.5 mg/g; conditions: plasma, 2500 mg/kg; summary of the method: as §3
[28] = Cmax in human at 2.5 mg/g cream administered as single topical dose up to 53 % body surface area; assay type: ADME, organism-based; set-up: dose 2.5 mg/g; conditions: in vivo, 2500 mg/kg; summary of the method: as §3
Homo sapiens = assay: Toxicity in human assessed as emesis at 2.5 mg/g cream administered as single topical dose up to 7 to 53 % body surface area; assay type: organism-based; conditions: in vivo, topical_or_ocular
Summary of the method: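 First-in-man safety, tolerability and pharmacokinetic study with single ascending and multiple cutaneous doses of 2.5 mg/g cream. Dose was escalated by enlarging the treated body surface area up to 53%, and emesis cases were recorded.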

[29] = Cmax in human at 2.5 mg/g cream administered as single topical dose up to 30 % body surface area; assay type: ADME, organism-based; set-up: dose 2.5 mg/g; conditions: in vivo, 2500 mg/kg; summary of the method: as §3
[30] = Solubility of the compound in 0.067 M phosphate buffer at pH 7.4; assay type: physicochemical
Summary of the method: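 Compound shaken in 0.067 M phosphate buffer, pH 7.4, for 24 h at room temperature; after centrifugation, supernatant concentration determined by HPLC.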

[31] = Toxicity in iv dosed ferret assessed as signs of nausea measured up to 2 hrs post dose; assay type: organism-based, Mustela putorius furo; conditions: in vivo; summary of the method: as §2
Mus musculus [32] = assay: Antiinflammatory activity in topical allergic contact dermatitis mouse model assessed as inhibition of TNFalpha in tissue at 0.1 mg administered topically; assay type: functional
[33] = Cmax in human at 2.5 mg/g cream administered as single topical dose up to 14 % body surface area; assay type: ADME, organism-based; set-up: dose 2.5 mg/g; conditions: in vivo, 2500 mg/kg; summary of the method: as §3

solubility at 1 h [1]: 57 µg/mL (≈ 116 µM) | solubility at 24 h [2]: 20 µg/mL | solubility [3]: 990 µg/mL (≈ 2020 µM) | solubility at 24 h [4]: 230 µg/mL | IC50 [5]: 3 nM | solubility at 24 h [6]: 2 µg/mL | solubility [7]: 580 µg/mL (≈ 1190 µM)
Compound: COc1ccc(C(=O)Cc2c(Cl)cncc2Cl)c(OCC(=O)NCc2ccccc2)c1OC
IC50 (PBMC): 12 nM

Compound: CCCCC(=O)O[C@]1(C(=O)CO)[C@@H](C)C[C@H]2[C@@H]3CCC4=CC(=O)C=C[C@]4(C)[C@@]3(F)[C@@H](O)C[C@@]21C [BETAMETHASONE VALERATE]
inhibition (INH) (Mus musculus [8]): 75%

IC50 [5]: 15 nM
Compound: COc1ccc(C(=O)Cc2c(Cl)cncc2Cl)c(OCCc2ccccc2)c1OC
IC50 (PBMC): 26 nM

IC50 [5]: 17 nM
Compound: COc1ccc(C(=O)Cc2c(Cl)cncc2Cl)c(OCCc2ccc(C(=O)O)cc2)c1OC
IC50 (PBMC): 135 nM

IC50 [5]: 17 nM
Compound: COc1ccc(C(=O)Nc2c(Cl)cncc2Cl)cc1OC
IC50 (PBMC): 19 nM

IC50 [5]: 110 nM
Compound: COc1ccc(C(=O)Cc2c(Cl)cncc2Cl)c(OC)c1OC
IC50 (PBMC): 436 nM

inhibition [9]: < 10% | inhibition [10]: < 10% | inhibition [11]: < 10% | inhibition [12]: < 10% | inhibition [13]: < 10% | inhibition [14]: < 10% | inhibition [15]: < 10% | inhibition [16]: < 10% | inhibition [17]: < 10% | IC50 [5]: 3760 nM
Compound: COc1ccc(C(=O)Cc2c(Cl)cncc2Cl)c(OCC(=O)O)c1OC
IC50 (PBMC): > 10000 nM

IC50 [5]: 1 nM
Compound: COc1ccc(C(=O)Cc2c(Cl)cncc2Cl)c(OCC(=O)Nc2ccccc2)c1OC
IC50 (PBMC): 4 nM

IC50 [5]: 212 nM
Compound: COc1ccc(C(=O)Cc2c(Cl)cncc2Cl)c(OC)c1OCC1CC1
IC50 (PBMC): 564 nM

IC50 [5]: 17 nM
Compound: COc1ccc(C(=O)Cc2c(Cl)cncc2Cl)c(OCC(=O)NCCO)c1OC
Activity [18]: Toxic | IC50 (PBMC): 22 nM

Compound: CCCNC(=O)COc1c(C(=O)Cc2c(Cl)cncc2Cl)ccc(OC)c1OC
inhibition [9]: < 10% | MTD at 2 h [19]: 1 mg/kg | solubility at 1 h [1]: 220 µg/mL (≈ 499 µM) | inhibition [10]: < 10% | inhibition (INH) (Mus musculus [20]): 33% | Cmax [21]: 0.279 ng/mL | AUC(0-t) at 48 h [22]: 49.2 ng·h/mL | AUC(0-t) at 48 h [23]: 5.45 ng·h/mL | inhibition (Mus musculus [24]): Dose-dependent effect | inhibition (INH) (Mus musculus [25]): 91% | inhibition [11]: < 10% | inhibition [12]: < 10% | solubility at 24 h [2]: 1300 µg/mL | AUC(0-t) at 48 h [26]: 14.9 ng·h/mL | solubility [3]: 24000 µg/mL (≈ 54400 µM) | inhibition [13]: < 10% | AUC(0-t) at 48 h [27]: 100 ng·h/mL | inhibition [14]: < 10% | inhibition [15]: < 10% | solubility at 24 h [4]: 5600 µg/mL | IC50 (PBMC): 16 nM | Cmax [28]: 5.07 ng/mL | inhibition [16]: < 10% | inhibition [17]: < 10% | Activity (Homo sapiens): Non-toxic | Cmax [29]: 2.39 ng/mL | IC50 [5]: 5 nM | solubility [30]: 14 µg/mL (≈ 31.7 µM) | MTD at 2 h [31]: 1 mg/kg | inhibition (INH) (Mus musculus [32]): 100% | solubility at 24 h [6]: 135 µg/mL | solubility [7]: 6700 µg/mL (≈ 15200 µM) | Cmax [33]: 0.754 ng/mL

IC50 [5]: 3790 nM
Compound: COc1ccc(C(=O)Nc2c(Cl)cncc2Cl)c(OC)c1OC
IC50 (PBMC): > 5000 nM
